Columns and labels:
[1] = Half-life at 37 degree Celsius in aqueous solution at pH 7.4; type: ADME
Outline: (§1)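 Carbamate hydrochloride salt (about 0.5 mg) taken up in buffer pre-warmed to 37 °C, final about 1 mM, and held at 37 °C. Samples were injected straight onto C-18 reverse-phase HPLC at intervals, or quenched in 1 N HCl first. Carbamate and 4-methoxyphenol were read at 220 nm. Half-life is the time to 50% conversion, fitted by first-order kinetics. Each value is the mean of at least two separate runs.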

[2] = pKa of the compound; type: physicochemical
[3] = Half-life at 37 degree Centigrade, towards Murine plasma esterases at pH 7.4; type: ADME; details: mouse
Outline: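 Carbamate HCl salt dissolved in dilute H3PO4, then added to fresh murine plasma with pH 7.4 phosphate buffer (plasma:buffer 1.6:0.40) at 37 °C, final 5×10^-4 M. pH held at 7.4 by pH-stat. Aliquots taken at intervals were quenched in 7% HClO4 and centrifuged, and the supernatant was analysed.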

[4] = Half-life at 37 degree Centigrade, in aqueous solution at pH 7.4; type: ADME; outline: as §1
[5] = Half-life at 37 degree Celsius in aqueous solution at pH 4.2; type: ADME; outline: as §1
[6] = Half-life at 37 degree Celsius in aqueous solution at pH 5.2; type: ADME; outline: as §1
[7] = Half-life at 37 degree Celsius in aqueous solution at pH 6.8; type: ADME; outline: as §1

SMILES	half-life [1] [h]	pKa [2]	further results
CCNCCN(CC)C(=O)Oc1ccc(OC)cc1.Cl	1.97	–	–
COc1ccc(OC(=O)NCCCN)cc1.Cl	15.2	9.6	–
CNCCN(C)C(=O)Oc1ccc(OC)cc1.Cl	–	–	half-life [3]: 0.933 h; half-life [4]: 0.605 h; half-life [5]: > 360 h; half-life [6]: 57.8 h; half-life [7]: 2.33 h
COc1ccc(OC(=O)N(C)CCN(C)C)cc1.Cl	0.66	–	–
CNCCCN(C)C(=O)Oc1ccc(OC)cc1.Cl	15.7	–	–
CNCCNC(=O)Oc1ccc(OC)cc1.Cl	5.58	–	–
COc1ccc(OC(=O)NCCN)cc1.Cl	12.1	8.65	–
CNCCOC(=O)Oc1ccc(OC)cc1.Cl	< 0.005	–	–
COc1ccc(OC(=O)N(C)CCN)cc1.Cl	5.07	8.9	–

Reference: ChEMBL document CHEMBL1124971, “Cyclization-activated prodrugs. Basic carbamates of 4-hydroxyanisole” (J Med Chem, 1990)
